Screening results as filed in PubChem BioAssay.
HDAC3 inhib – blocks human histone deacetylase 3; recombinant HDAC3, fluorogenic peptide/trypsin coupled, fluorescence; inhibition, % at 8.3 µM; actives 0.15% (n = 320,000); in the data active = inhibition above about 26%, passing the limit was not always enough; inconclusive = no clear call, values can overlap the other calls
Runt-CBFb FRET – inhibitors of human RUNX1 Runt domain binding to CBFb. Q01196+Q13951. Cerulean-Runt/Venus-CBFb FRET ratio 530/480, 1 h. inhibition, % at 20 µM. actives 0.46% (n = 220,000). AID 1496;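 active = inhibition over about 50% at 20 µM in the single-dose screen, limit read from the data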;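 note: 0% = DMSO wells and 100% = excess unlabeled CBFb competitor control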
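Schedule: protein complex preformed 1 h, compound exposure 1 h, room temperature, dark; test system: Cerulean-labeled Runt domain protein; amount: 100 nM per protein; buffer or medium: Tris 50 mM pH 7.5, KCl, K2SO4, 0.01% BSA; read-out: loss of energy transfer signal; detection: FRET fluorescence; controls: 5 µM unlabeled CBFb as full-inhibition high control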
RanGTP-Imp inh – inhibitors of RanGTP-importin-beta interaction, primary screen, biochemical, FRET, CFP-Ran, YFP-importin-beta, homogeneous; actives 1.1% (n = 300,000); inhibition, % (no concentration beside the values); AID 2216; cell-free CFP-Ran/YFP-importin-beta FRET ratio;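 active = more than half of the replicate wells show a fall in the fluorescence ratio signal beyond about 16%, limit read from the data, passing the limit was not always enough; inconclusive = exactly half of the replicate wells pass the set limit; inactive = fewer than half of replicates pass the limit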;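 note: 0% = DMSO wells and 100% = Ran loaded with GDP instead of GTP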
LANA-H2B inh – blocks KSHV LANA binding to histone H2A/H2B | inhibition, % (test concentration not listed) | actives 0.6% (n = 320,000) | AID 2629 | cell-free LANA-H2A/H2B peptide, fluorescence polarization | Q9QR71; in the data active = inhibition mostly above about 10%, no sharp cut-off; inactive = mostly below about 6.7%
Target sequence (Q9QR71 whole entry, looked up): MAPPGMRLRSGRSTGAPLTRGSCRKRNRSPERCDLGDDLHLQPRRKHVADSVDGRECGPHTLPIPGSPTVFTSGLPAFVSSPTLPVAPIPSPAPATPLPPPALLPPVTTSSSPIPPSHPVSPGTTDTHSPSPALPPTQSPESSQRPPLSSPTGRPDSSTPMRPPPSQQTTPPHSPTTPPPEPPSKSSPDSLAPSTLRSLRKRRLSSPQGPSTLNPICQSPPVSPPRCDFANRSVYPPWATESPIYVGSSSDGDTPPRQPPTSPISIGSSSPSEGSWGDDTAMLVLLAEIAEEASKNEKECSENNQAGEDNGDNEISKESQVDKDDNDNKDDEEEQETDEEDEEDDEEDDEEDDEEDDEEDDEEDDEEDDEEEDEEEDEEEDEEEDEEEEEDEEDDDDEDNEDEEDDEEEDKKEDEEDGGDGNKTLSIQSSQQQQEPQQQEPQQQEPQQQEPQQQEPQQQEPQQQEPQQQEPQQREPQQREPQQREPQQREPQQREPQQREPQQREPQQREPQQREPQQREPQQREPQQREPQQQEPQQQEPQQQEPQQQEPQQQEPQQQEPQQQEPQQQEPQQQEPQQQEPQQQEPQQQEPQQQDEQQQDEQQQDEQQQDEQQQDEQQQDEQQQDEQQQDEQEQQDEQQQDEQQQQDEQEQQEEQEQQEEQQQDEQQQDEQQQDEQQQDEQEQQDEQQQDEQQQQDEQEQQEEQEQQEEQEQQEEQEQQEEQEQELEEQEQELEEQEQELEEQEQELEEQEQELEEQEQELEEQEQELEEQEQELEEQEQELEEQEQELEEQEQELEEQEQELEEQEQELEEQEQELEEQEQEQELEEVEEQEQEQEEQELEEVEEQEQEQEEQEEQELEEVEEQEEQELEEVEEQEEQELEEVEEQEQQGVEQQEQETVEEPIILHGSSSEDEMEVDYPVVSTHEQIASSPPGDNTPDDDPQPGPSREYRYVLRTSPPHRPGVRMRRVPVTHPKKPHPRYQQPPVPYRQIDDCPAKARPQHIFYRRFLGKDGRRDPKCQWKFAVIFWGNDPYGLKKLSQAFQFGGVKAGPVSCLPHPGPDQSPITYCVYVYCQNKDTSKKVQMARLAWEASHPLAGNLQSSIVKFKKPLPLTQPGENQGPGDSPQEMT
Runt-SMMHC FRET – inhibitors of human RUNX1 Runt domain binding to CBFb-SMMHC. actives 0.74% (n = 220,000). Cerulean-Runt/Venus-CBFb-SMMHC FRET ratio 530/480, 1 h. inhibition, % at 20 µM;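 active = mean inhibition across duplicate retests at 20 µM reaching about 50%, limit read from the data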;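 note: 0% = DMSO wells and 100% = wells with excess untagged CBFb-SMMHC; inhibitors lower the FRET ratio by blocking Runt binding to CBFb-SMMHC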
CaV13 FRET inh – Disruptors of the CACNA1D IQ motif to Ca2+-dependent inactivation inhibitor domain association, primary screening, Förster resonance energy transfer in intact living …; AID 743397; inhibition, % at 12.3 µM; actives 0.098% (n = 340,000); HEK cells, CFP/YFP FRET ICDI-IQ, plate reader, 10 min; percent FRET-ratio fall versus neutral wells;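 active = mean replicate inhibition of at least 30% and at least 1% of replicates passing that level; inconclusive = only one of the two criteria is met; inactive = neither criterion is met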;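 note: 0% = median of the neutral control wells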
Active calls of the source: *; ? = inconclusive; · = no result shown; + = active, no number. Shown are actives, neighbours in structure and some others; about 1.9% of the full set was active somewhere.

SMILES	HDAC3 inhib	Runt-CBFb FRET	RanGTP-Imp inh	LANA-H2B inh	Runt-SMMHC FRET	CaV13 FRET inh
O=C(O)c1cccc(N/N=C/c2cccnc2)c1	·	-2	34*	·	2	9
CCCn1c(N)c(N2CCCCC2)c(=O)n(CC(=O)Nc2ccccc2)c1=O	6	0	-2	4	4	-5
CCCN1C=CC(=C/C=C(\C#N)C(=O)OCC)C=C1	30*	-42	?	-55	-92	·
CC(C)n1c(O)c(/C=C2\C=NN=C2c2ccccc2)sc1=S	-2	-1	-3	12*	1	-20
O=C(N/C(=C/c1ccc([N+](=O)[O-])cc1)C(=O)N1CCOCC1)c1ccco1	-17	·	-6	14*	·	-6
CCOCCCn1c(=N)c(S(=O)(=O)c2ccc(C)cc2)cc2c(=O)n3cc(C)ccc3nc21	-2	·	158*	7	·	14
COc1cc2c(C(=O)Nc3ccc4c(c3)OCO4)cn(CC(C)C)c(=O)c2cc1OC	4	-14	22*	3	1	·
O=C(CN1C(=O)S/C(=C\c2ccc(F)cc2)C1=O)NC1C=CS(=O)(=O)C1 (stereo not given)	-3	·	16*	1	·	-3
Cc1c(N)cccc1N	13	·	·	123*	·	·
CCCOc1ccc(NC(=O)c2c(-c3ccccc3)noc2C)cc1	1	0	6	-3	-2	36*
NC(=O)c1c(NC(=O)Cc2ccccc2)sc2c1CCN(Cc1ccccc1)C2	-3	·	134*	-1	·	40*
CCCCN(C(=O)C1CC(=O)N(c2ccc3c(c2)OCCO3)C1)c1c(N)n(CCCC)c(=O)[nH]c1=O (stereo not given)	3	·	·	25*	·	-5
NC(=O)c1ccc(-n2nnnc2SCC(=O)Nc2ccc(F)cc2)cc1	7	·	-3	4	·	-5
NC(=O)c1ccccc1N/C=C/C(=O)c1ccc(Cl)cc1Cl	·	5	44*	·	16	·
Cc1oc(-c2ccc(Cl)cc2)nc1CS(=O)CC(=O)NCc1ccccn1 (stereo not given)	1	·	1	1	·	-3
CSC(=S)N/N=C/c1ccc(N(C)C)cc1	2	18	1	4	52*	2
CCOC(=O)c1cc(-c2ccccc2)sc1NC(=O)CSc1nncs1	2	-5	0	4	-2	-6
COCCNC(=S)N1CCN(c2nc(-c3ccc(Cl)cc3)cs2)CC1	-4	·	-2	-3	·	-3
O=C(O)c1ccc2c(c1)N(Cc1ccccc1F)C(=O)c1ccccc1S2=O (stereo not given)	-5	-1	1	1	3	-2
Cc1onc(-c2c(F)cccc2Cl)c1C(=O)Nc1sc2c(c1C(N)=O)CCC2	11	3	61*	-6	1	-9
COc1ccc(C(=O)NNC(=O)C(=O)NC(C)c2ccccc2)cc1OC (stereo not given)	2	·	·	-1	3	-5
CCc1c2ccccc2nn1-c1ccccc1C(=O)C(C)=O	-2	·	0	10*	·	-21
CC(C)CC1NC(=O)c2cc(Cl)ccc2-n2c1nc1cc(F)ccc1c2=O (stereo not given)	-1	·	·	0	·	-11
CCC(=O)n1nc(-c2ccc(Cl)cc2)nc1SC	-3	1	7	2	4	-3
Cc1ccc2nc(NCc3ccccc3)c(C#N)cc2c1	·	42	38*	-2	83	-5
SMILES	HDAC3 inhib	Runt-CBFb FRET	RanGTP-Imp inh	LANA-H2B inh	Runt-SMMHC FRET	CaV13 FRET inh
CC(=O)Nc1sc2c(c1C(N)=O)CCN(Cc1ccccc1)C2	-4	9	162*	5	130*	11
COc1ccc(/C=C/C(=O)NC(=S)Nc2ccccn2)cc1	0	·	5	3	·	-3
O=C(Oc1oc(-c2ccco2)nc1C=Nc1ccccc1)c1ccoc1	90*	0	1	1	2	-9
Cc1ncoc1C(=O)Nc1ccccc1C(N)=O	-3	2	-1	4	0	-9
Oc1c(Cl)cc(Cl)cc1/C=N/NC(=S)NC1CC2C=CC1C2 (stereo not given)	-39	12	9	4	90*	-5
O=C(CCN1C(=O)CSc2ccccc21)Nc1ccc(OC(F)(F)F)cc1	7	·	·	+	·	-3
